Screens from PubChem BioAssay.
GPR7 antag – antagonists of human GPR7 (neuropeptides B/W receptor 1); P48145; GPR7-expressing cells, fluorescence antagonist assay; inhibition, % at 4.4 µM; actives 1.1% (n = 290,000); AID 1861; in the data active means inhibition above about 16%, passing the limit was not always enough;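 further: cells stimulated with the agonist NPW; 0% = agonist with vehicle and 100% = vehicle without agonist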
Target sequence (P48145 whole entry, looked up): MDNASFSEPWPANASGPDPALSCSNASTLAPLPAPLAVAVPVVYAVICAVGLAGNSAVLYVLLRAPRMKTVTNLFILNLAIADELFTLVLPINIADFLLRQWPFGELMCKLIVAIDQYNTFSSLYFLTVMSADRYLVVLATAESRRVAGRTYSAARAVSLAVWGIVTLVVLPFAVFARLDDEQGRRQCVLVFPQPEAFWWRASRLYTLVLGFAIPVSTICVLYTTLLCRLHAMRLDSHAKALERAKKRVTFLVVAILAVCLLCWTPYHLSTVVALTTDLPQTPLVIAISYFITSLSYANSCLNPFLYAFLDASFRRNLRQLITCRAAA
CHO parental Ca – counter-screen: ATP calcium response change in parental CHO cells; actives 0.63% (n = 330,000); AID 463079; parental CHO-K1, ATP-induced calcium, Fluo-8 fluorescence; inhibition, % at 5.6 µM;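 active means inhibition above that plate's mean sample inhibition plus 3 SD, cut at about 26% in these data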;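 further: 0% = ATP-challenged DMSO wells and 100% = DMSO wells without ATP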
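Material: parental CHO cells / Compound: single nominal dose of 5.6 µM per compound / Signal: Fluo-8 fluorescence / Replicates: singlicate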
OX1R antag-1 – antagonists of human orexin 1 receptor (OX1R); actives 1.8% (n = 330,000); O43613; OX1R-expressing cells, FRET antagonist read-out; AID 485270; inhibition, % at 6.6 µM; in the data active means inhibition mostly above about 38%, no sharp cut-off; inactive means mostly below about 40%;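 further: 0% = agonist challenge alone and 100% = reference antagonist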
TAAR1 antag – human TAAR1 antagonism; Q96RJ0; CHO RD-HGA16 TAAR1, Fluo-8 calcium fluorescence, antagonist; actives 1.5% (n = 360,000); inhibition, % at 3 µM;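 active means inhibition above a per-plate cutoff, the mean inhibition of test compounds on that plate plus 3 SD, cut at about 49% in these data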;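 further: 0% = DMSO plus EC80 beta-PEA response and 100% = DMSO alone without agonist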
Target sequence (Q96RJ0 whole entry, looked up): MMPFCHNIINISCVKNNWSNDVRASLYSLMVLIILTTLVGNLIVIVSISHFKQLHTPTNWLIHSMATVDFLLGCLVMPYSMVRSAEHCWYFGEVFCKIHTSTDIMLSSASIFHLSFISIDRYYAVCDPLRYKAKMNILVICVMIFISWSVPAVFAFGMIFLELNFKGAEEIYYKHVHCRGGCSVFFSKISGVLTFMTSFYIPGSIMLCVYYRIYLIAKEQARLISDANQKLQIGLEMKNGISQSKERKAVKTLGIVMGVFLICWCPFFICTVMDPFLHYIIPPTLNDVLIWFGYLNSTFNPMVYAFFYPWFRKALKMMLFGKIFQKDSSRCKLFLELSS
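test system = CHO RD-HGA16 cells bearing hTAAR1 | replication = singlicate | controls = DMSO-only wells and EC80 β-PEA-stimulated wells | reagent = EC80 β-phenethylamine stimulus | read-out basis = percent inhibition of PEA-evoked calcium signal, max/basal emission ratio | schedule = seeding 17-24 h prior, 75-min 37 °C, 30-min RT dye loading | signal = kinetic Fluo-8 calcium fluorescence measurement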
TAAR1 ag – human TAAR1 agonism; Q96RJ0; CHO RD-HGA16 TAAR1, Fluo-8 calcium fluorescence; vehicle wells 0%, saturating PEA agonist 100%; activation, % at 3 µM; actives 0.99% (n = 360,000); AID 624467;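 active means activation above the mean activation of all test compounds in the run plus 3 SD, cut at about 38% in these data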
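Assay system: CHO-derived RD-HGA16 cells with stable Gα16 and human TAAR1; timing: 17-24 h seeding, 75 min 37 °C dye, 30 min RT; read-out: % activation from peak over basal fluorescence ratio, DMSO-to-PEA scaled; measured by: kinetic Fluo-8 calcium fluorescence; benchmarks: low control DMSO, high control PEA (EC100); doses: 3 µM single concentration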
OX1R antag-2 – human HCRTR1 antagonism; AID 434989; actives 0.43% (n = 330,000); CHO/OX1R cells, Fluo-8 calcium fluorescence, orexin A; inhibition, % at 5 µM;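 active means inhibition above its plate's threshold, mean inhibition of all tested compounds on the plate plus 3 SD, cut at about 37% in these data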;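 further: 0% = orexin A challenge wells and 100% = SB-334867-A antagonist wells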
The depositor's hits bear a star; / = not tested or not shown. In the library only some 4.5% were active in any assay of this set; here they are far more common.

SMILES | GPR7 antag | CHO parental Ca | OX1R antag-1 | TAAR1 antag | TAAR1 ag | OX1R antag-2
CCc1nc2ccc(C(=O)Nc3cccc(OCC(=O)N(C)C)c3)cn2c1N(C)Cc1cc2ccccc2s1 | / | / | / | 71* | 9 | /
COc1ccc(C)cc1N(CC(=O)NCCN1CCOCC1)S(=O)(=O)c1ccccc1 | / | -11 | 27 | -14 | 0 | -11
CNC(=O)CN(c1ccc(F)cc1)S(=O)(=O)c1cc(C)ccc1OC | -6 | -12 | 11 | 15 | 1 | -19
COc1ccc(C(=O)OCCN2CCN(C3=NS(=O)(=O)c4ccccc43)CC2)cc1OC | -1 | -21 | 13 | 6 | 1 | -1
O=C(Nc1cccnc1)c1ccc([N+](=O)[O-])cc1Cl | -2 | -6 | 56* | 21 | 2 | -18
Cc1noc(C)c1C(=O)OCC(=O)c1ccc[nH]1 | 3 | -2 | 12 | 11 | 4 | -16
O=C1OC[C@H](Cc2ccc3c(c2)OCO3)/C1=C\c1ccc2c(c1)OCO2 | / | 22 | 24 | / | / | -4
CC(C)(C)OC(=O)N1CCCC(C(=O)Nc2cccc(C(=O)NCCCc3ccccc3)c2)C1 (stereo unspecified) | / | / | / | 49* | 10 | /
O=C(Cc1cccs1)NCCS(=O)(=O)N1CCN(c2ccccc2)CC1 | / | / | / | -5 | 0 | /
Cc1ccc(S(=O)(=O)N2CCN(C(=O)CSCc3ccc(C(C)C)cc3)CC2)cc1 | / | -16 | 13 | 12 | 10 | -1
CCOC(=O)c1sc(N)c(C#N)c1CSc1nc2ccc(OCC)cc2[nH]1 | -1 | -18 | 47* | -24 | -2 | -21
COC(=O)c1ccc2nc(-c3ccc(C)cc3)c(Cc3ccccc3)n2c1 | / | / | / | -8 | 1 | /
Cc1nnsc1C(=O)NC1CCCc2c1cnn2-c1ccc(C(C)(C)C)cc1 (stereo unspecified) | 15 | 41* | 28 | 16 | -1 | 12
CCC(Sc1ncnc2c1nnn2-c1ccc(F)cc1)C(=O)OC (stereo unspecified) | 14 | -8 | 16 | 16 | 4 | 12
CCCCCCCCN1C(=O)[C@H](CC(=O)N2CCCC2)C[C@@]2(C(=O)OC)CCCCC=C12 | / | / | / | -46 | 0 | /
CC(C)NC1=C(Cl)C(=O)c2ccccc2C1=O | -1 | -4 | 43* | -5 | 0 | -10
Cc1cc(/C=N/n2cnnc2)c(C)n1-c1ccc(OCc2ccc(Cl)cc2Cl)cc1 | -2 | 45* | 50 | / | / | 53*
COC(=O)C1=C(N)Oc2cc(C)n(CC3CCCO3)c(=O)c2C1c1ccccc1OC (stereo unspecified) | -9 | -13 | -2 | -13 | -1 | -15
NC(=O)c1cccc(Nc2nc(C(N)C3CCCCC3)cs2)n1 (stereo unspecified) | / | / | / | -2 | 1 | /
O=C1/C(=C/c2ccccc2)Nc2ccccc21 | 18 | 36* | 10 | 10 | 7 | 50*
O=[N+]([O-])c1cc(-c2ncccn2)cs1 | -9 | -1 | 51* | -14 | 2 | 4
Cc1cc(Cl)c(OCCOCCN2CCCCC2)c(Br)c1 | -10 | -12 | 20 | 5 | 3 | -17
Cc1ncc(CO)c(/C=N/NC(=O)c2cc3c(s2)CCCC3)c1O | -9 | -12 | 50* | -6 | 3 | -20
COc1cccc(/C=C2/SC(=S)N(CC(=O)NNC(=O)c3ccccc3O)C2=O)c1 | -4 | -11 | 48* | -6 | -1 | -3
CN1C(=O)c2ccc(NC(=O)CSc3ccccc3)cc2C1=O | 3 | 1 | 16 | -30 | 1 | 3
SMILES | GPR7 antag | CHO parental Ca | OX1R antag-1 | TAAR1 antag | TAAR1 ag | OX1R antag-2
C/C=C(/C)C(=O)OC1c2c(ccc3ccc(=O)oc23)OC(C)(C)C1OC(C)=O (stereo unspecified) | 1 | 14 | 22 | 48 | 46* | 8
C=CCN1C(=O)C2(NNc3ccccc3O2)c2ccccc21 (stereo unspecified) | 2 | 32* | 7 | 6 | 1 | 30
CCN(CC)S(=O)(=O)c1ccc(N2CCN(c3ccccc3OC)CC2)c(N)c1 | -5 | 61* | 38 | 26 | 4 | 6
CC1=NN2C(=N)/C(=C\c3cc(C)n(-c4ccccc4)c3C)C(=O)N=C2S1 | -8 | -9 | -3 | 5 | -1 | -30
COc1cccc(NC(=O)N(C)C[C@H]2OCc3ccccc3-c3c(n(C)c4ccccc34)C(=O)N([C@H](C)CO)C[C@H]2C)c1 | / | / | / | 0 | 1 | /
O=C(C[n+]1ccc(C(=O)c2ccccc2)cc1)Nc1ccccc1OC(F)F | / | -5 | 46* | -3 | 2 | -8
COc1c(Cl)c(=O)oc2ccc(Cl)cc12 | / | / | / | -3 | -1 | /
O=C1N[C@@H](Cc2ccccc2)COC(=O)[C@@H](Cc2ccc(F)cc2)C/C=C\C[C@@H]1CC(=O)N(CCO)Cc1ccccc1 | / | -4 | 24 | 54* | 28 | 34
c1ccc(-c2nc(-c3ccncc3)no2)cc1 | -6 | -3 | 7 | -10 | 1 | -26
COc1cc(NC(=O)C(c2ccccc2)c2ccccc2)c(C(=O)O)cc1OC | -9 | -3 | -1 | 11 | -1 | -18
O=C(Nc1ccccc1Cl)c1cc[n+](Cc2ccc([N+](=O)[O-])cc2)cc1 | -7 | 0 | 40* | 3 | 7 | -14
C/C=C(/C)C(=O)O[C@@H]1[C@H](OC(C)=O)c2c(ccc3ccc(=O)oc23)OC1(C)C | -12 | -25 | 28 | 19 | 8 | -25
Cc1ccc(C(=O)NCC(c2ccco2)N2CCc3ccccc3C2)cc1 (stereo unspecified) | / | -8 | 23 | -11 | 40* | -15
O=C(Cn1ncc(Cl)c(Cl)c1=O)N1CCN(S(=O)(=O)c2ccc3ccccc3c2)CC1 | 40* | 31* | 17 | 19 | 8 | 36
CCN(C(=O)C1CSC2(C)CCC(=O)N12)c1nc2c(C)cccc2s1 (stereo unspecified) | / | -15 | 14 | -31 | 1 | -13
COc1ccc(/C=N/NC(=O)c2cc3c(OC)ccc(OC)c3[nH]2)cc1O | 16 | -14 | 62* | 4 | 6 | -9
NC(=O)c1ccc(N2CCCCCC2)c([N+](=O)[O-])c1 | -17 | 1 | 11 | 10 | 8 | -5
CC(C)CC(Nc1ncnc2scc(-c3ccccc3)c12)C(=O)O (stereo unspecified) | -7 | -7 | 16 | -9 | 2 | -3
CC(NC(=O)CN1C(=O)c2ccccc2C1=O)c1ccccc1 (stereo unspecified) | 2 | -5 | 13 | -8 | 0 | 5
COc1ccc(C(CNC(=O)CN2C(=O)NC3(CCCC3)C2=O)N(C)C)cc1 (stereo unspecified) | -1 | 2 | 10 | -3 | 0 | 3
CCC1Sc2ccc(S(=O)(=O)CCC(=O)Nc3ccc(C(=O)OC)cc3)cc2NC1=O (stereo unspecified) | -4 | 100* | -4 | 22 | 2 | -22
Cc1cccc(C(=O)n2c(=S)nc3cc(C)ccn32)c1 | -5 | -12 | 41* | -13 | 0 | -6
